We go through four compounds from ChEMBL document CHEMBL3232782, “1,2,3,4,8,9,10,11-octahydrobenzo[j]phenanthridine-7,12-diones as new leads against Mycobacterium tuberculosis” (J Med Chem, 2014).

SMILES strings stand for the structures. ≈ marks a conversion by molar mass, not a printed value.

For the experiment, the system named is Mycobacterium tuberculosis variant bovis. In words: Antimycobacterial activity against Mycobacterium bovis AN5 expressing luciferase assessed as growth inhibition after 6 days by luminometry. The experiment is classed as functional. Conditions: AN5, 144 h. Summed up: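 Strains carried pSMT1 luxAB reporter plasmid. DMSO stocks 10 mM, serially diluted in 7H9 + 10% FCS, triplicate wells. Filtered bacterial suspension at 50 000 RLU/mL. Luminescence read after 6 days using 1% n-decanal substrate. […] Growth temperatures: M.tb 37 °C; M. avium and M. bovis 39 °C.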
In general, MIC refers to the least concentration at which growth counts as inhibited. As to `CC(C)(C)C1CCc2ncc3c(c2C1)C(=O)C1=C(C3=O)C2CCC1C2` (centres undefined), the minimum inhibitory concentration (MIC) was determined as 0.78 µM (≈ 0.262 µg/mL).
The result for `CCOC(=O)C1CCc2ncc3c(c2C1)C(=O)C1=C(C3=O)C2CCC1C2` (centres undefined) reads 0.09 µM (≈ 0.0316 µg/mL); that for `CCOC(=O)C1CCc2ncc3c(c2C1)C(=O)C1=C(C3=O)C2CCC1CC2` (centres undefined), 0.57 µM (≈ 0.208 µg/mL).
In the case of `NNC(=O)c1ccncc1` [ISONIAZID], the MIC was found to be 0.08 µM (≈ 0.011 µg/mL).
